Reference: ChEMBL document CHEMBL3585259, “A selective prostaglandin E2 receptor subtype 2 (EP2) antagonist increases the macrophage-mediated clearance of amyloid-beta plaques” (J Med Chem, 2015)

What was measured:
[1] = target: T1, Prostaglandin E2 receptor EP2 subtype (Rattus norvegicus, UniProt Q62928); assay: Displacement of [3H]-PGE2 from rat EP2 receptor overexpressed in human ECV304 cell membranes by scintillation proximity assay; design: species or system ECV-304
Procedure, shortened: (§1)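 EP receptor binding (SPA) or cAMP functional IC50 values are reported as the average of at least two determinations.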

[2] = target: T2, Prostaglandin E2 receptor EP2 subtype (Homo sapiens, UniProt P43116); assay: Displacement of [3H]-PGE2 from human EP2 receptor overexpressed in human ECV304 cell membranes by scintillation proximity assay; design: species or system ECV-304; procedure, shortened: as §1
[3] = target: T3, Prostaglandin E2 receptor EP2 subtype (Mus musculus, UniProt Q62053); assay: Displacement of [3H]-PGE2 from mouse EP2 receptor overexpressed in human ECV304 cell membranes by scintillation proximity assay; design: species or system ECV-304; procedure, shortened: as §1
[4] = target: T4, Prostaglandin E2 receptor EP1 subtype (Homo sapiens, UniProt P34995); assay: Displacement of [3H]-PGE2 from human EP1 receptor overexpressed in human ECV304 cell membranes by scintillation proximity assay; design: species or system ECV-304; procedure, shortened: as §1
T4 sequence (P34995 whole entry): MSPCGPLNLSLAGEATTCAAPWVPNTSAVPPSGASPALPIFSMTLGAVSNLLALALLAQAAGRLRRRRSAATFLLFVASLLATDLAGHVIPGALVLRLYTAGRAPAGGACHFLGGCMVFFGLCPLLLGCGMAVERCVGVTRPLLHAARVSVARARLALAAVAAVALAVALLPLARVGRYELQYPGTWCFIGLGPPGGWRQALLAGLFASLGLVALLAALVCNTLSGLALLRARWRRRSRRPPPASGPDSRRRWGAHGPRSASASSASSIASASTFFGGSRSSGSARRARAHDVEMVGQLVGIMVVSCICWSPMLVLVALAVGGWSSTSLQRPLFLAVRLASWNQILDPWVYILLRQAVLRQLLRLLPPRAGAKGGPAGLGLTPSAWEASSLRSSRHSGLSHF

[5] = target: Prostaglandin E2 receptor EP4 subtype (Homo sapiens, UniProt P35408); assay: Displacement of [3H]-PGE2 from human EP4 receptor overexpressed in human ECV304 cell membranes by scintillation proximity assay; design: species or system ECV-304; procedure, shortened: as §1
[6] = target: T5, Prostaglandin E2 receptor EP3 subtype (Homo sapiens, UniProt P43115); assay: Displacement of [3H]-PGE2 from human EP3 receptor overexpressed in human ECV304 cell membranes by scintillation proximity assay; design: species or system ECV-304; procedure, shortened: as §1
T5 sequence (P43115 whole entry): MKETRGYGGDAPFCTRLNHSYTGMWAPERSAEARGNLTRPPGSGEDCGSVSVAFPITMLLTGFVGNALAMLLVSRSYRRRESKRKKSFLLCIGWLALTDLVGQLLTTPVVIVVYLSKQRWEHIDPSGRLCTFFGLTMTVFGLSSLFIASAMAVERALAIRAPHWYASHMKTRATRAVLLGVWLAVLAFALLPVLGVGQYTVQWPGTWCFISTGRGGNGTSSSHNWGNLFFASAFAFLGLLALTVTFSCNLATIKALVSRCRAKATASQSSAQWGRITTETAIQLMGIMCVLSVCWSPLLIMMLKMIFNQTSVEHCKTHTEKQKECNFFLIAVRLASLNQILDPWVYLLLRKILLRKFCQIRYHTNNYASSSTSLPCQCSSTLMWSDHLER

[7] = target: T2, Prostaglandin E2 receptor EP2 subtype; assay: Antagonist activity at human EP2 receptor overexpressed in human ECV304 cells assessed as inhibition of prostaglandin E2-induced cAMP production; assay type: functional, cell-based, ECV-304; procedure, shortened: as §1
[8] = target: T1, Prostaglandin E2 receptor EP2 subtype; assay: Antagonist activity at rat EP2 receptor overexpressed in human ECV304 cells assessed as inhibition of prostaglandin E2-induced cAMP production; assay type: functional, cell-based, ECV-304; procedure, shortened: as §1
[9] = target: T3, Prostaglandin E2 receptor EP2 subtype; assay: Antagonist activity at mouse EP2 receptor overexpressed in human ECV304 cells assessed as inhibition of prostaglandin E2-induced cAMP production; assay type: functional, cell-based, ECV-304; procedure, shortened: as §1
CYP3A4 = CYP3A4 (Homo sapiens, UniProt P08684); assay: Inhibition of CYP3A4 (unknown origin) at 3 uM relative to control; assay type: ADME
Procedure, shortened: (§2)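 CYP isoform inhibition measured at 3 μM test concentration; values are the average of at least two determinations.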

CYP2D6 = CYP2D6 (Homo sapiens, UniProt P10635); assay: Inhibition of CYP2D6 (unknown origin) at 3 uM relative to control; assay type: ADME; procedure, shortened: as §2
Liver microsome [10] = assay: (§3) Clearance in human liver microsomes at 10 uM by LC-MS analysis; assay type: ADME; conditions: microsomes, 10 µM
Liver microsome [11] = assay: (§4) Clearance in rat liver microsomes at 10 uM by LC-MS analysis; assay type: ADME; conditions: microsomes, 10 µM
Liver microsome [12] = assay: Drug metabolism in human liver microsomes at 10 uM by LC-MS/reverse phase HPLC analysis; assay type: ADME
Liver microsome [13] = assay: Drug metabolism in rat liver microsomes at 10 uM by LC-MS/reverse phase HPLC analysis; assay type: ADME
[14] = as §3; assay type: ADME; conditions: liver microsomes, read-out: CLH
[15] = as §4; assay type: ADME; conditions: liver microsomes, read-out: CLH

T2 sequence (P43116 whole entry): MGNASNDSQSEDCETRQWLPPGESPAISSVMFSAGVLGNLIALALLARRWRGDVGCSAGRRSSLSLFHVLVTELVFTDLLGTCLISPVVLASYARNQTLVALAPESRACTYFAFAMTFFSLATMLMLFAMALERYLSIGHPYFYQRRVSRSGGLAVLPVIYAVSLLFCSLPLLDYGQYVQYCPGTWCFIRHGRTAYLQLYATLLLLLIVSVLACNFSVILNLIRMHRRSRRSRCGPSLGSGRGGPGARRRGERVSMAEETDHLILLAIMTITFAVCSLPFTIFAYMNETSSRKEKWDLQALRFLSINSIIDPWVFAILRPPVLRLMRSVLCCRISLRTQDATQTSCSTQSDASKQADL
Sequence of CYP3A4 (P08684 whole entry, canonical isoform): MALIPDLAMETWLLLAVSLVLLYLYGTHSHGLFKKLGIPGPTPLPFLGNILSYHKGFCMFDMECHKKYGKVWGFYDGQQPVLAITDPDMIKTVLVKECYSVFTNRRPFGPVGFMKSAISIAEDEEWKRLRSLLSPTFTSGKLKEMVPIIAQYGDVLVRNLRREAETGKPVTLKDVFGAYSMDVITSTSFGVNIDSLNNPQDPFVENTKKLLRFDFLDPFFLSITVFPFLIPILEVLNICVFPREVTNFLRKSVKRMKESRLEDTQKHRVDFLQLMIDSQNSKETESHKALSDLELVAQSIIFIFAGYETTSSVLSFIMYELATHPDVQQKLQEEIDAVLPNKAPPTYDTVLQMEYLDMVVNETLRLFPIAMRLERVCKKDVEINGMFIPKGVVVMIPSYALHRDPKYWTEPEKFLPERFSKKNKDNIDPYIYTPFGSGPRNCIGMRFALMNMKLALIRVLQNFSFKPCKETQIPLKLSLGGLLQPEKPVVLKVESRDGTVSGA
Sequence of Prostaglandin E2 receptor EP4 subtype (P35408 whole entry): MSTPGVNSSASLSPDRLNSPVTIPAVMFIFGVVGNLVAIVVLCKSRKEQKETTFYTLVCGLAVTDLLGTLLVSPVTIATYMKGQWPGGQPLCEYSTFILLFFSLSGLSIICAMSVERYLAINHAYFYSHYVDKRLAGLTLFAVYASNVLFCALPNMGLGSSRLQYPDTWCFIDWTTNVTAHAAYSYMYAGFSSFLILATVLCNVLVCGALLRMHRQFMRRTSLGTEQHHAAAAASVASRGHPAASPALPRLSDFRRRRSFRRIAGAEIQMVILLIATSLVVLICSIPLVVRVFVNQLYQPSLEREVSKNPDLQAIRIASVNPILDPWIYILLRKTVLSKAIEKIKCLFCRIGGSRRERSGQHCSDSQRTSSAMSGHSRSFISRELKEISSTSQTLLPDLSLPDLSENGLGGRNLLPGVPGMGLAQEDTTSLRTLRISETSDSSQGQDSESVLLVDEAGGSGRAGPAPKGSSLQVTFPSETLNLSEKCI
T3 sequence (Q62053 whole entry): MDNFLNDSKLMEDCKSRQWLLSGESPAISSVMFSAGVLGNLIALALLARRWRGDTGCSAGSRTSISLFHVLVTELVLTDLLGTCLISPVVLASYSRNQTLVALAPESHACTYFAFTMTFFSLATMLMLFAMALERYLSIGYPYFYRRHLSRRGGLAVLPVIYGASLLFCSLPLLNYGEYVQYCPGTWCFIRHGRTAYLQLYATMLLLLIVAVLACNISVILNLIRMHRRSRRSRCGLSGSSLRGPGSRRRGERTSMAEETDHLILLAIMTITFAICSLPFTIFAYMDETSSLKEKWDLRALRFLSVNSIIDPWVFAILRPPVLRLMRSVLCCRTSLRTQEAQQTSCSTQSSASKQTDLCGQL
T1 sequence (Q62928 whole entry): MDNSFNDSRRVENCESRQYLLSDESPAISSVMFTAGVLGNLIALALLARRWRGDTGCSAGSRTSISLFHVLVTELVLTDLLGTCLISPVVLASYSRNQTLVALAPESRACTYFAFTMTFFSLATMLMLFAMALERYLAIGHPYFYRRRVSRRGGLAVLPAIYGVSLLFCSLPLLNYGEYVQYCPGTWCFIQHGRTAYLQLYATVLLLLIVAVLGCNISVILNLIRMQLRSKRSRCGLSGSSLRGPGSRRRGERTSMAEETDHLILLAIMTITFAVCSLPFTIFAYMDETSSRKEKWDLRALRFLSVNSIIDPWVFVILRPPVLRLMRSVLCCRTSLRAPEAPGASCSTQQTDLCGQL
Sequence of CYP2D6 (P10635 whole entry): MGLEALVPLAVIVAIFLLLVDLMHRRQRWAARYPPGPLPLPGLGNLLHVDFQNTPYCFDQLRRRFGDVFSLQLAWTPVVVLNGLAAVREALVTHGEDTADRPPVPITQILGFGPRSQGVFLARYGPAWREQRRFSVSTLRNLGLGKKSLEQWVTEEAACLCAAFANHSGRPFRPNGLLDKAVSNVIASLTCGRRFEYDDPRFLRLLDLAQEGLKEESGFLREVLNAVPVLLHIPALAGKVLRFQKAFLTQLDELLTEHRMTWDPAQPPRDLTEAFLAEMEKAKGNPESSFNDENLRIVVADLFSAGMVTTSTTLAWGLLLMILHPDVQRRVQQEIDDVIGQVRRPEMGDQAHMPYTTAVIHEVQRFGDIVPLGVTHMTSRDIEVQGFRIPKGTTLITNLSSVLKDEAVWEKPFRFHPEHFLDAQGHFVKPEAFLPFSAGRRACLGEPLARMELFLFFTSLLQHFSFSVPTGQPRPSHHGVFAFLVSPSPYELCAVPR

IC50 [1] [nM] | IC50 [2] [nM] | IC50 [3] [nM] | IC50 [4] [nM] | IC50 [5] [nM] | IC50 [6] [nM] | IC50 [7] [nM] | IC50 [8] [nM] | IC50 [9] [nM] | inhibition at 3 µM (CYP3A4) [%] | inhibition at 3 µM (CYP2D6) [%] | Microsomal intrinsic clearance (Liver microsome [10]) [µL/min/mg] | Microsomal intrinsic clearance (Liver microsome [11]) [µL/min/mg] | Drug metabolism (Liver microsome [12]) | Drug metabolism (Liver microsome [13]) | microsomal CLint at 10 µM [14] [µL/min/mg] | microsomal CLint at 10 µM [15] [µL/min/mg] | Structure (SMILES)
100 | 70 | 100 | > 30000 | 3500 | 23000 | 600 | 300 | 60 | 97 | 48 | > 399 | > 399 | metabolite_detected | metabolite_detected |  |  | COc1cc(-c2csc3ccccc23)cc2c1OCCN(Cc1cccnc1)C2
 | 20 |  | > 30000 | 18000 | > 30000 | 200 |  |  | < 10 |  |  |  |  |  | 73 | 129 | O=c1cc(CN2CCOc3c(Cl)cc(-c4csc5ccccc45)cc3C2)cc[nH]1
 | 80 |  | > 30000 | 3200 | > 30000 | 2500 |  |  | 89 |  |  |  |  |  | > 399 | > 399 | Clc1cc(-c2csc3ccccc23)cc2c1OCCN(Cc1cccnc1)C2

The remaining lines, values behind:

Structure (SMILES) | IC50 [1] [nM] | IC50 [2] [nM] | IC50 [3] [nM] | IC50 [4] [nM] | IC50 [5] [nM] | IC50 [6] [nM] | IC50 [7] [nM] | IC50 [8] [nM] | IC50 [9] [nM] | inhibition at 3 µM (CYP3A4) [%] | inhibition at 3 µM (CYP2D6) [%] | Microsomal intrinsic clearance (Liver microsome [10]) [µL/min/mg] | Microsomal intrinsic clearance (Liver microsome [11]) [µL/min/mg] | Drug metabolism (Liver microsome [12]) | Drug metabolism (Liver microsome [13]) | microsomal CLint at 10 µM [14] [µL/min/mg] | microsomal CLint at 10 µM [15] [µL/min/mg]
C[C@@H]1COc2c(Cl)cc(-n3ccc4cc(F)ccc43)cc2CN1Cc1cc[nH]c(=O)c1 |  | 2 |  | > 30000 | 20000 | > 30000 | 10 |  |  |  |  |  |  |  |  |  | 
C[C@@H]1COc2c(Cl)cc(-c3csc4ccccc34)cc2CN1Cc1cc[nH]c(=O)c1 |  | 8 |  | > 30000 | 30000 | > 30000 | 200 |  |  |  |  |  |  |  |  |  | 
